Measurements reported in ChEMBL document CHEMBL2203171, “The use of small molecule probes to study spatially separated stimulus-induced signaling pathways” (Bioorg Med Chem Lett, 2012).
Active and inactive are the calls of the source. No cut-off for these calls is given here.

Experiments:
Assay type in all cases: cell-based
[1] = target: T1, Inhibitor of nuclear factor kappa-B kinase subunit beta (Mus musculus) (UniProt O88351); experiment: Inhibition of IKKbeta in C57BL/6 mouse BMDM cells assessed as inhibition of TNFalpha-induced IkappaBalpha phosphorylation at 25 uM after 5 mins by Western blot analysis
T1 sequence (whole entry): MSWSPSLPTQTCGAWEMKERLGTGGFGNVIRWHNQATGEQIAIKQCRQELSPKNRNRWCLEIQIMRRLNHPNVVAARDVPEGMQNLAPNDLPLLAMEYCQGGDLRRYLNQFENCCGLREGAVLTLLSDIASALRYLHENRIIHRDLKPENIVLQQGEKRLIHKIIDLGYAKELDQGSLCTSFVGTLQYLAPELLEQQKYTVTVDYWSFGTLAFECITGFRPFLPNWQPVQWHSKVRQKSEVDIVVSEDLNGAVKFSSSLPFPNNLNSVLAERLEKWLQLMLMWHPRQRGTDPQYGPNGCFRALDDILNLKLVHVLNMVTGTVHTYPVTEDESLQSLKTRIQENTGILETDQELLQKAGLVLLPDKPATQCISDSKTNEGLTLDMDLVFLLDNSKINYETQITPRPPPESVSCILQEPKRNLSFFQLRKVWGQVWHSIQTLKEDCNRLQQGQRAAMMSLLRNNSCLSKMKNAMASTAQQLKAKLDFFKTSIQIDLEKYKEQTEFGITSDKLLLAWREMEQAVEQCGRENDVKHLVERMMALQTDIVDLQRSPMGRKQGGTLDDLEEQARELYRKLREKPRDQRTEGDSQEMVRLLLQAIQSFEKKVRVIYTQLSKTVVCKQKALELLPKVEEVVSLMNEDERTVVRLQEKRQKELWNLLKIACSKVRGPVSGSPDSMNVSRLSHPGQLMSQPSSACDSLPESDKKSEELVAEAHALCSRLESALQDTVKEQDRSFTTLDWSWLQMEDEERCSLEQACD
Method in brief: (§1)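 C57BL/6 marrow-derived macrophages were cultured in 70% growth medium/30% L929-conditioned medium and refreshed 12-14 h before stimulation. Stimuli were TNF 40 ng/ml or LPS 100 ng/ml, ± compound at 25 μM from a 200x DMSO stock. Western blots tracked IKK, p38, IκBα and phospho-RelA. Results from three independent experiments were quantitated and normalized.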

[2] = target: T1, Inhibitor of nuclear factor kappa-B kinase subunit beta (Mus musculus); experiment: Inhibition of IKKbeta in C57BL/6 mouse BMDM cells assessed as inhibition of LPS-induced IkappaBalpha degradation at 50 uM up to 90 mins by Western blot analysis
[3] = target: T2, Toll-like receptor 9 (Mus musculus) (UniProt Q9EQU3); experiment: Inhibition of MyD88 recruitment to TLR9 in C57BL/6 mouse BMDM cells assessed as inhibition of CpG-induced IkappaBalpha phosphorylation up to 90 mins by Western blot analysis
T2 sequence (whole entry): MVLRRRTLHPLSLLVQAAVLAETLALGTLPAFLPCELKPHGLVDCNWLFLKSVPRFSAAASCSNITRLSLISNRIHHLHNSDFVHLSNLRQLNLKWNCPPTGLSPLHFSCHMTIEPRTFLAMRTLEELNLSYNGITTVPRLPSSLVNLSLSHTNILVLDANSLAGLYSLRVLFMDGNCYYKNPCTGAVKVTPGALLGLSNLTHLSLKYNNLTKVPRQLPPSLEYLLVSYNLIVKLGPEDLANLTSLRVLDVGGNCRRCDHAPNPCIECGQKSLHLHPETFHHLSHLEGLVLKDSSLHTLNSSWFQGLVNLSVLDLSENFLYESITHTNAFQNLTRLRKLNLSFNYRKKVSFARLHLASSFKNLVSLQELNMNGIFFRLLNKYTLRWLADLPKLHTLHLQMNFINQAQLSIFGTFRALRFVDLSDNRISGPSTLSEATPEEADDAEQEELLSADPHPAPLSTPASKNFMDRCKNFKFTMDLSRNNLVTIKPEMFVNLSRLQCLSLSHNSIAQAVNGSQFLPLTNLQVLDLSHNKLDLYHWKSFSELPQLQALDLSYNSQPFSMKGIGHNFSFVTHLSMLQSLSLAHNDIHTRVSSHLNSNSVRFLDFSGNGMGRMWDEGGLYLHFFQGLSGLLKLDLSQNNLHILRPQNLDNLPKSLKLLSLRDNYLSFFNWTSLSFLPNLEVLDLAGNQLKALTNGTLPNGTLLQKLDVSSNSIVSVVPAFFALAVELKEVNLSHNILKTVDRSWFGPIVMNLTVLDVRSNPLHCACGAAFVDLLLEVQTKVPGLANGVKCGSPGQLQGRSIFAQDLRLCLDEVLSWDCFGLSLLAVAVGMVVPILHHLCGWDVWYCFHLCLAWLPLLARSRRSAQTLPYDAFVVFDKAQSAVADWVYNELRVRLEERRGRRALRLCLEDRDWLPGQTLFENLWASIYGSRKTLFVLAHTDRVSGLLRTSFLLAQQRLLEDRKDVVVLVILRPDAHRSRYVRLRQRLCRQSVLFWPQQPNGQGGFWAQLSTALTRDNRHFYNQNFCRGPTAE
Method in brief: (§2)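 Bone marrow macrophages from C57BL/6 mice, grown in 70% growth medium (DMEM, 10% FBS) plus 30% L929-conditioned medium and given fresh medium 12-14 h before stimulation. Stimuli: IL-1 40 ng/ml, HKSA ~10^8 cfu/ml, pI:pC 50 μg/ml or CpG 10 μg/ml, ± compound at 10 μM (final) added from a 200x DMSO stock. IκBα and p38 profiled by immunoblot. Three independent experiments, quantitated and normalized.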

[4] = target: T1, Inhibitor of nuclear factor kappa-B kinase subunit beta (Mus musculus); experiment: Inhibition of IKKbeta in C57BL/6 mouse BMDM cells assessed as inhibition of TNFalpha-induced phosphorylation at 25 uM after 5 mins by Western blot analysis; method in brief: as §1
[5] = target: Toll-like receptor 2 (Mus musculus) (UniProt Q9QUN7); experiment: Inhibition of MyD88 recruitment to TLR2 in C57BL/6 mouse BMDM cells assessed as inhibition of HKSA-induced IkappaBalpha phosphorylation up to 90 mins by Western blot analysis; method in brief: as §2
[6] = target: T1, Inhibitor of nuclear factor kappa-B kinase subunit beta (Mus musculus); experiment: Inhibition of IKKbeta in C57BL/6 mouse BMDM cells assessed as inhibition of TNFalpha-induced RelA phosphorylation at 25 uM after 5 mins by Western blot analysis; method in brief: as §1

Toll-like receptor 2 (Mus musculus), sequence (Q9QUN7 whole entry): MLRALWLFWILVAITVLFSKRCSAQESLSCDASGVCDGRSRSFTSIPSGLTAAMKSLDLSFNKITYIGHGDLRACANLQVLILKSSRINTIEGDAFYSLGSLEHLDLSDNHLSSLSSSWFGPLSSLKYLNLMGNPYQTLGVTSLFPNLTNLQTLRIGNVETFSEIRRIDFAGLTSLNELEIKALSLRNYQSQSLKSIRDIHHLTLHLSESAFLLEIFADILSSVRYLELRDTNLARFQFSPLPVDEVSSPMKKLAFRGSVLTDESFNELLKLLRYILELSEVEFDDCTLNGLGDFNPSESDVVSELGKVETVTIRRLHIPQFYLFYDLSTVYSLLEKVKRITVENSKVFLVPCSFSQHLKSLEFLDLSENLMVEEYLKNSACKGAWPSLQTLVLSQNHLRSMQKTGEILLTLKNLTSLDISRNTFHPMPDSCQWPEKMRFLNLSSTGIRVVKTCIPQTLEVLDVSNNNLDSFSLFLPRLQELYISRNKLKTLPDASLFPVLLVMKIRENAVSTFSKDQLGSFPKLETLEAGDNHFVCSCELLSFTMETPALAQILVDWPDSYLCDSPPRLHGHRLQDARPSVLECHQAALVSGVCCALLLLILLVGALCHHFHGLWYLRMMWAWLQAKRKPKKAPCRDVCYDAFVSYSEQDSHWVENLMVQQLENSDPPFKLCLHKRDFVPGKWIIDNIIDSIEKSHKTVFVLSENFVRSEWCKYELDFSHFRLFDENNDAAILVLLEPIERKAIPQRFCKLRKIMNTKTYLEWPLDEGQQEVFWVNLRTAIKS

**Q.** How did the inhibition [1] turn out when `O=C(CCCCCN1C(=O)CCC1=O)Oc1ccc2cc(C(C(=O)NCc3ccccc3)N(C(=O)Cc3ccc4c(c3)OCO4)C3CC3)ccc2c1` (stereo not drawn) was run?
**A.** Its inhibition is “inactive”.

**Q.** What about the “inhibition (active/not active)” value [2] of the same molecule?
**A.** The value was “inactive”.

**Q.** And the inhibition [3]?
**A.** Its inhibition is “Active”.

**Q.** And the inhibition [4]?
**A.** The inhibition was “inactive”.

**Q.** And the inhibition [5]?
**A.** The inhibition was “Active”.

**Q.** And the inhibition [6]?
**A.** The inhibition was “inactive”.

**Q.** What does the source list for `O=C(CCCCCN1C(=O)C=CC1=O)Oc1ccc2cc(C(C(=O)NCc3ccccc3)N(C(=O)Cc3ccc4c(c3)OCO4)C3CC3)ccc2c1` (stereo not drawn)?
**A.** inhibition [1]: inactive; inhibition (active/not active) [2]: Active; inhibition [3]: Active; inhibition [4]: inactive; inhibition [5]: Active; inhibition [6]: inactive

**Q.** How did the inhibition [1] turn out when `O=C(CCCCCCCC(=O)ON1C(=O)CCC1=O)Oc1ccc2cc(C(C(=O)NCc3ccccc3)N(C(=O)Cc3ccc4c(c3)OCO4)C3CC3)ccc2c1` (stereo not drawn) was run?
**A.** Its inhibition is “inactive”.

**Q.** And the “inhibition (active/not active)” value [2]?
**A.** Its value is “Active”.

**Q.** And the inhibition [3]?
**A.** Its inhibition is “Active”.

**Q.** And the inhibition [4]?
**A.** Its inhibition is “inactive”.

**Q.** And the inhibition [5]?
**A.** Its inhibition is “Active”.

**Q.** What about the inhibition [6] of the same molecule?
**A.** Its inhibition is “inactive”.
